Measured values published in ChEMBL document CHEMBL4311984, “Design and synthesis of H2S-donor hybrids: A new treatment for Alzheimer's disease?” (Eur J Med Chem, 2019).
Activity calls are given as the source filed them. No cut-off for these calls is given here.

Tests used:
[1] = test system: BV-2; assay: Antioxidant activity in mouse BV2 cells assessed as reduction in LPS-induced ROS release at 1 uM preincubated with compound for 1 hr followed by LPS addition and measured after 24 hrs by cell analyser based assay (reference value: 154 +/- 3.8%); type: functional; parameters: scale not given: the % may be the effect or the level left
[2] = test system: BV-2; assay: Induction of H2S generation in mouse BV2 cells at 100 uM after 45 mins by WSP-1 fluorescence dye based spectrofluorimetric analysis; type: functional, cell-based
Summary of the method: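 BV-2 cells, 72 × 10³/well, were seeded serum-free 24 h before the assay and loaded with WSP-1 for 30 min. Dye was then replaced with compound in HEPES-buffered saline, pH 7.4 (vehicle DMSO 1%). Fluorescence was recorded for 45 min, and total H₂S release was expressed as AUC of fluorescence index. Data are mean ± SE, n=9, with diallyl disulfide as reference donor.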

[3] = test system: BV-2; assay: Inhibition of LPS-induced nitric oxide in mouse BV2 cells assessed as reduction in intracellular nitric oxide level at 1 uM preincubated with compound for 1 hr followed by LPS addition and measured after 24 hrs by cell analyser based assay (reference value: 145.7 +/- 4.4%); type: functional
[4] = test system: SH-SY5Y; assay: Neuroprotection against amyloid beta (1 to 42 residues)-induced toxicity in human SH-SY5Y cells preincubated for 24 hrs followed by amyloid beta addition and measured after 4 hrs by MTT-based exocytosis assay; type: functional, cell-based
Summary of the method: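 Aβ1-42 was dissolved in hexafluoroisopropanol (1 mg/mL), sonicated, held 24 h at room temperature and lyophilised. SH-SY5Y cells, 3 × 10⁴/well, were pretreated 24 h with compound and then given Aβ1-42 oligomers for 4 h at 37 °C. MTT (0.5 mg/mL in HBSS) was applied for 1 h, granules were solubilised in 10% Tween-20, and absorbance read at 570 nm (ref 690).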

[5] = test system: SH-SY5Y; assay: Cytotoxicity against human SH-SY5Y cells assessed as cell viability up to 5 uM after 24 hrs by MTT assay; type: cell-based
Summary of the method: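 SH-SY5Y cells, 2 × 10⁴/well, were allowed 24 h to attach, then exposed for 24 h to a series of concentrations (1.25–40). MTT (0.5 mg/mL in HBSS) was applied for 2 h at 37 °C, and formazan was dissolved in isopropanol and read at 570 nm (ref 690 nm). Results are % viability versus untreated cells.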

[6] = test system: BV-2; assay: Cytoprotection against LPS-induced cell damage in mouse BV2 cells assessed as increase in cell viability at 1 uM preincubated with compound for 1 hr followed by LPS addition and measured after 24 hrs by cell analyser based assay (reference value: 80.6 +/- 1.2%); type: functional
[7] = test system: SH-SY5Y; assay: Antioxidant activity in human SH-SY5Y cells assessed as inhibition of tert-butyl hydroperoxide-induced intracellular ROS generation at 5 uM preincubated with compound for 24 hrs followed by tert-butyl hydroperoxide addition after 30 mins by DCFH-DA dye based fluorescence assay; type: functional, cell-based
Summary of the method: (§1)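 SH-SY5Y cells, 2 × 10⁴/well, were allowed 24 h to attach, then given compound for 24 h at 37 °C. They were loaded with DCFH-DA ([…]) for 30 min at room temperature and then challenged with H₂O₂ or t-BuOOH, each at 50 µM, for 30 min. Results are percent inhibition of oxidant-induced ROS, mean ± SEM, n=3 independent experiments.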

[8] = test system: SH-SY5Y; assay: Antioxidant activity in human SH-SY5Y cells assessed as increase in GSH level at 5 uM after 24 hrs by MCB-dye based fluorescence assay relative to control; type: functional
Summary of the method: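 SH-SY5Y cells, 2 × 10⁴/well, were allowed 24 h to attach, then given compound for 24 h at 37 °C in 5% CO₂. Medium was replaced with monochlorobimane for 30 min at 37 °C, and fluorescence read at ex 355/em 460 nm. Results are percent increase in GSH, mean ± SEM of three independent experiments.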

[9] = biological target: T1, Nuclear factor erythroid 2-related factor 2 (Homo sapiens) (UniProt Q16236); assay: Activation of Nrf2 in human SH-SY5Y cells at 5 uM after 1 to 6 hrs by ELISA method; type: cell-based
T1 sequence (whole entry): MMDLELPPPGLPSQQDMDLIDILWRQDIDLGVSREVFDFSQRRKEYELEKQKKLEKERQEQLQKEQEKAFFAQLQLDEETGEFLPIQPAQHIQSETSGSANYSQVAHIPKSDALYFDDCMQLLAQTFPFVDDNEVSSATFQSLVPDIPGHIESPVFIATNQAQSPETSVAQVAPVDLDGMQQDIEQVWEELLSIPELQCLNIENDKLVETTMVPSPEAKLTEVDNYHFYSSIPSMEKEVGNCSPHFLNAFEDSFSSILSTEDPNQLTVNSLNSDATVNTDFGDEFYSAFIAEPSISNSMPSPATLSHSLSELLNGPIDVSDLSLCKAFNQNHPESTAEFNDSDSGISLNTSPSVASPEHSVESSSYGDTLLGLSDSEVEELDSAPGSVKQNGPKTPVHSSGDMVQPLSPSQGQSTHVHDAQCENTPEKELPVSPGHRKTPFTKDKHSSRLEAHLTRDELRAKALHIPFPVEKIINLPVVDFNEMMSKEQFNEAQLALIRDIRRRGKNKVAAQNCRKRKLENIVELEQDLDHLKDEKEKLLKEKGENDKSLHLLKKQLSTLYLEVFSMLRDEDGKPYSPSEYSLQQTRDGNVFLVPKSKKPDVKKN
Summary of the method: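 SH-SY5Y cells, 2 × 10⁶ per dish, exposed to compound for 1, 3 and 6 h at 37 °C in 5% CO₂. Nuclear extracts were then taken and active Nrf2 measured by DNA-binding ELISA (antibody recognises ARE-bound Nrf2). Results are fold increase over matched untreated cells, mean ± SEM of three independent experiments, two-way ANOVA with Bonferroni.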

[10] = test system: SH-SY5Y; assay: Antioxidant activity in human SH-SY5Y cells assessed as inhibition of H2O2-induced intracellular ROS generation at 5 uM preincubated with compound for 24 hrs followed by H2O2 addition after 30 mins by DCFH-DA dye based fluorescence assay; type: functional, cell-based; summary of the method: as §1
[11] = test system: BV-2; assay: Inhibition of LPS-induced nitric oxide in mouse BV2 cells assessed as intracellular nitric oxide level at 1 uM preincubated with compound for 1 hr followed by LPS addition and measured after 24 hrs by cell analyser based assay (reference value: 145.7 +/- 4.4%); type: functional; parameters: scale not given: the % may be the effect or the level left
[12] = test system: BV-2; assay: Cytoprotection against LPS-induced cell damage in mouse BV2 cells assessed as cell viability at 1 uM preincubated with compound for 1 hr followed by LPS addition and measured after 24 hrs by cell analyser based assay (reference value: 80.6 +/- 1.2%); type: functional; conditions: read-out: Activity
[13] = test system: BV-2; assay: Antioxidant activity in mouse BV2 cells assessed as effect on LPS-induced ROS release at 1 uM preincubated with compound for 1 hr followed by LPS addition and measured after 24 hrs by cell analyser based assay (reference value: 154 +/- 3.8%); type: functional

SMILES	Activity [1]	Activity [2]	inhibition [3]	Activity [4]	Activity [5]	Activity [6]	Activity [7]	Activity [8] [%]	Activity [9]	Activity [10]	Activity [11] [%]	viability at 1 µM [12] [%]	Activity [13]
CCN(C)C(=O)Oc1cccc(CCNC(=O)C[S+]([O-])CCCCN=C=S)c1 (stereo unspecified)	30 - 35%	Active	Active	inactive	Non-Toxic	–	–	–	–	–	–	–	–
CCN(C)C(=O)Oc1cccc(CNC(=O)C[S+]([O-])CCCCN=C=S)c1 (stereo unspecified)	30 - 35%	Active	Active	inactive	Non-Toxic	Active	–	–	–	–	–	–	–
C=CCSSCC=C	–	Active	–	–	–	–	–	–	–	–	–	–	–
CCN(C)C(=O)Oc1cccc(NC(=O)CSCCCCN=C=S)c1	30 - 35%	Active	Active	inactive	Non-Toxic	–	Active	35.6	Active	Active	114	93	–
CCN(C)C(=O)Oc1cccc([C@H](C)N(C)C)c1 [RIVASTIGMINE]	–	Active	Active	–	–	–	–	–	–	–	–	84	inactive
CCN(C)C(=O)Oc1cccc(CNC(=O)CSCCCCN=C=S)c1	30 - 35%	Active	Active	inactive	Non-Toxic	Active	Active	25.73	inactive	Active	125.9	–	–
CCN(C)C(=O)Oc1cccc(NC(=O)C[S+]([O-])CCCCN=C=S)c1 (stereo unspecified)	30 - 35%	Active	Active	inactive	Non-Toxic	Active	–	–	–	–	–	–	–
CCN(C)C(=O)Oc1cccc(CCNC(=O)CSCCCCN=C=S)c1	30 - 35%	Active	Active	inactive	Non-Toxic	Active	–	–	–	–	98.8	–	–
